One block for each compound: values may come before it.
Columns and labels:
Format in all cases: functional
[1] = species on record: Homo sapiens; test: In vitro inhibitory activity on platelet aggregation induced by arachidonic acid (AA)
How it was run: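 Platelets were preincubated 1 min at 37 °C with test sample or 0.5% DMSO. Aggregation was then triggered with arachidonic acid 100. Aspirin and indomethacin served as positive controls.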

[2] = species on record: Homo sapiens; test: In vitro inhibitory activity of compound 5 (ug/ml) on platelet aggregation induced by AA
How it was run: (§1)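 Platelets were preincubated with test sample or 0.5% DMSO vehicle at 37 °C for 1 min. Aggregation was then triggered by one inducer: thrombin 0.1 U/mL, arachidonic acid 100, collagen 10, or PAF 2 ng/mL. Read-out was percent aggregation, reported as mean±SE with n=3–6.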

[3] = species on record: Homo sapiens; test: In vitro inhibitory activity of control on platelet aggregation induced by thrombin; how it was run: as §1
[4] = species on record: Homo sapiens; test: In vitro inhibitory activity of compound 2 (ug/ml) on platelet aggregation induced by AA; how it was run: as §1
[5] = species on record: Homo sapiens; test: In vitro inhibitory activity of compound 1 (ug/ml) on platelet aggregation induced by AA; how it was run: as §1
[6] = species on record: Homo sapiens; test: In vitro inhibitory activity of control on platelet aggregation induced by AA; how it was run: as §1
[7] = species on record: Homo sapiens; test: In vitro inhibitory activity of compound 10 (ug/ml) on platelet aggregation induced by collagen; how it was run: as §1
[8] = species on record: Homo sapiens; test: In vitro inhibitory activity of compound 0.5 (ug/ml) on platelet aggregation induced by AA; how it was run: as §1
[9] = species on record: Homo sapiens; test: In vitro inhibitory activity of control on platelet aggregation induced by PAF; how it was run: as §1
[10] = species on record: Homo sapiens; test: In vitro inhibitory activity of compound 100 (ug/ml) on platelet aggregation induced by AA; how it was run: as §1
[11] = species on record: Homo sapiens; test: In vitro inhibitory activity of compound 0.5 (ug/ml) on platelet aggregation induced by collagen; how it was run: as §1
[12] = species on record: Homo sapiens; test: In vitro inhibitory activity of control on platelet aggregation induced by collagen; how it was run: as §1
[13] = species on record: Homo sapiens; test: In vitro inhibitory activity of compound 0.1 (ug/ml) on platelet aggregation induced by collagen; how it was run: as §1
[14] = species on record: Homo sapiens; test: In vitro inhibitory activity of compound on platelet aggregation induced by collagen; how it was run: as §1
[15] = species on record: Homo sapiens; test: In vitro inhibitory activity of compound 5 (ug/ml) on platelet aggregation induced by collagen; how it was run: as §1
[16] = species on record: Homo sapiens; test: In vitro inhibitory activity of compound 1 (ug/ml) on platelet aggregation induced by collagen; how it was run: as §1
[17] = species on record: Homo sapiens; test: In vitro inhibitory activity of compound 100 (ug/ml) on platelet aggregation induced by thrombin; how it was run: as §1
[18] = species on record: Homo sapiens; test: In vitro inhibitory activity of compound 2 (ug/ml) on platelet aggregation induced by collagen; how it was run: as §1
[19] = species on record: Homo sapiens; test: In vitro inhibitory activity of compound 0.2 (ug/ml) on platelet aggregation induced by collagen; how it was run: as §1
[20] = species on record: Homo sapiens; test: In vitro inhibitory activity of compound 0.2 (ug/ml) on platelet aggregation induced by AA; how it was run: as §1
[21] = species on record: Homo sapiens; test: In vitro inhibitory activity of compound 100 (ug/ml) on platelet aggregation induced by PAF; how it was run: as §1
[22] = species on record: Homo sapiens; test: In vitro inhibitory activity of compound 100 (ug/ml) on platelet aggregation induced by collagen; how it was run: as §1
[23] = species on record: Homo sapiens; test: Potent antiplatelet activity was evaluated
[24] = species on record: Homo sapiens; test: In vitro inhibitory activity of compound 0.1 (ug/ml) on platelet aggregation induced by AA; how it was run: as §1
[25] = species on record: Homo sapiens; test: In vitro inhibitory activity of compound 50 (ug/ml) on platelet aggregation induced by PAF; how it was run: as §1
[26] = species on record: Homo sapiens; test: In vitro inhibitory activity of compound 20 (ug/ml) on platelet aggregation induced by PAF; how it was run: as §1

Structure (SMILES): CCc1cccc2nc(-c3ccccc3)cc(OCC(=O)NC)c12
IC50 [1]: 1880 nM

Structure (SMILES): O=C(O)COc1cc(-c2ccccc2)nc2ccccc12
IC50 [1]: 35600 nM

Structure (SMILES): CCOc1cc(-c2ccccc2)nc2ccccc12
Aggregation [2]: 0%
Aggregation [3]: 92.5%
Aggregation [4]: 1.7%
Aggregation [5]: 4.3%
Aggregation [6]: 90.9%
Aggregation [7]: 5.9%
Aggregation [8]: 23.1%
IC50 [1]: 2010 nM
Aggregation [9]: 92%
Aggregation [10]: 0%
Aggregation [11]: 43.5%
Aggregation [12]: 89.2%
Aggregation [13]: 85.9%
IC50 [14]: 3610 nM
Aggregation [15]: 15.9%
Aggregation [16]: 36.3%
Aggregation [17]: 80%
Aggregation [18]: 28.4%
Aggregation [19]: 78.5%
Aggregation [20]: 86.4%
Aggregation [21]: 63.8%
Aggregation [22]: 0%

Structure (SMILES): CCc1cccc2c1c(=O)cc(-c1ccccc1)n2C
IC50 [1]: 30000 nM

Structure (SMILES): CCOC(=O)CCCOc1cc(-c2ccccc2)nc2cccc(CC)c12
IC50 [1]: 1540 nM

Structure (SMILES): CCc1cccc2nc(-c3ccccc3)cc(O)c12
IC50 [23]: 150 nM

Structure (SMILES): CCOC(=O)COc1cc(-c2ccccc2)nc2ccccc12
IC50 [1]: 13900 nM

Structure (SMILES): CCOc1cc(-c2ccccc2)nc2cc(CC)ccc12
IC50 [1]: 3970 nM

Structure (SMILES): CC(=O)Oc1ccccc1C(=O)O [ASPIRIN]
IC50 [1]: 20000 nM

Structure (SMILES): COc1cc(-c2ccccc2)nc2ccccc12
Aggregation [3]: 92.5%
Aggregation [4]: 0%
Aggregation [5]: 9.3%
Aggregation [6]: 90.9%
Aggregation [8]: 53.4%
Aggregation [24]: 90.8%
IC50 [1]: 2130 nM
Aggregation [9]: 92%
Aggregation [10]: 0%
Aggregation [25]: 65.8%
Aggregation [12]: 89.2%
IC50 [14]: 1700 nM
Aggregation [15]: 0%
Aggregation [26]: 87.2%
Aggregation [16]: 18.5%
Aggregation [17]: 56.8%
Aggregation [18]: 9.4%
Aggregation [20]: 86%
Aggregation [21]: 0%
Aggregation [22]: 0%

Structure (SMILES): CCOC(=O)COc1cc(-c2ccccc2)nc2cccc(CC)c12
IC50 [1]: 780 nM

Now from value to compound:

IC50 [1]: 140 nM
Structure (SMILES): CCOc1cc(-c2ccccc2)nc2cccc(CC)c12

IC50 [1]: 80 nM
Structure (SMILES): CCc1cccc2nc(-c3ccccc3)cc(OC)c12

IC50 [1]: 250 nM
Structure (SMILES): COc1ccc2c(c1)c(CC(=O)O)c(C)n2C(=O)c1ccc(Cl)cc1 [INDOMETHACIN]

IC50 [1]: 600 nM
Structure (SMILES): CCNC(=O)COc1cc(-c2ccccc2)nc2cccc(CC)c12

IC50 [1]: 530 nM
Structure (SMILES): CCOC(=O)CCCCOc1cc(-c2ccccc2)nc2cccc(CC)c12

Reference: ChEMBL document CHEMBL1134765, “Synthesis of 4-alkoxy-2-phenylquinoline derivatives as potent antiplatelet agents” (Bioorg Med Chem Lett, 2001)
